In data set [1] the test system is J774.A1. Nature of the data set: Antiinflammatory activity in LPS-induced mouse J774.A1 cells assessed as inhibition of LPS-induced IL-6 release preincubated for 30 mins followed by LPS stimulation for 24 hrs by ELISA method. Type of data set: functional, cell-based. In short, it runs like this: (§1)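 Dose-response in J774A.1 cells: 30 min pretreatment at 10, 5, 2.5 or 1.25 μM, then LPS 0.5 μg/mL for 24 h. IL-6 and TNF-α by ELISA, normalized to lysate protein; IC50 from the dose-response; 3 independent experiments, mean ± SEM.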
(An ELISA detects its analyte on a solid surface through an enzyme-linked reagent.)

Data set [2] is described as follows: Tmax in rat at 10 mg/kg, po. It is filed as ADME, organism-based. The note with it: in vivo. In short, it runs like this:
(§2)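 Rats dosed intravenously at 1 mg/kg or orally at 10 mg/kg; plasma pharmacokinetic parameters AUC(0-t), Tmax, T1/2, Cmax and oral bioavailability F derived from the two routes.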

Data set [3] can be described thus: AUC (0 to t) in rat at 10 mg/kg, po. Type of data set: ADME, organism-based. The arrangement: dose 10 mg/kg, route po. The following applies: in vivo. In short, it runs like this: as §2
The subject of data set [4] is J774.A1. Nature of the data set: Cytotoxicity against mouse J774.A1 cells assessed as reduction in cell viability at 10 uM incubated for 24 hrs by MTT assay. Type of data set: functional, cell-based. A digest of the protocol: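 J774A.1 macrophages exposed to 10 μM for 24 h; MTT at 5 mg/mL added for 4 h; absorbance read at 490 nm; viability expressed as percent of DMSO control.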
For orientation: Formazan colour is commonly taken as a measure of viable cells.

The nature of data set [5]: Cmax in rat at 10 mg/kg, po. It is filed as ADME, organism-based. On the set-up: dose 10 mg/kg, route po. The following applies: in vivo. In short, it runs like this:
as §2

In data set [6] the test system is THP-1. As to the kind of experiment: Antiinflammatory activity in LPS-induced human THP-1 cells assessed as inhibition of LPS-induced IL-6 release preincubated for 30 mins followed by LPS stimulation for 24 hrs by ELISA method. It is filed as functional, cell-based. A digest of the protocol:
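THP-1 or LX-2 cells in DMEM with 10% FBS, 37 °C, 5% CO2. Pretreated 30 min at 10, 5, 2.5 or 1.25 μM, then LPS 0.5 μg/mL for 24 h. IL-6 and TNF-α in medium measured by ELISA, normalized to lysate total protein; mean ± SEM of 3 independent experiments.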

In data set [7] the test system is Mus musculus. As to the kind of experiment: Antiinflammatory activity in LPS-induced C57/BL6 mouse acute lung injury model assessed as decrease in IL-6 level in serum at 20 mg/kg via oral gavage preincubated for 30 mins followed by LPS stimulation for 6 hrs by ELISA. The note with it: time 6.5 hrs.
The nature of data set [8]: Half life in rat at 10 mg/kg, po. Type of data set: ADME, organism-based. The following applies: in vivo. In short, it runs like this:
as §2

In data set [9] the test system is THP-1. Nature of the data set: Antiinflammatory activity in LPS-induced human THP-1 cells assessed as inhibition of LPS-induced TNF-alpha transcription preincubated for 0.5 hrs followed by LPS stimulation for 6 hrs by RT-qPCR method. It is filed as functional, cell-based. The note with it: dose 5-10 µM, time 6.5 hrs. A digest of the protocol: (§3)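 J774A.1 or THP-1 cells pretreated 0.5 h at 10 or 5 μM, then LPS 0.5 μg/mL for 6 h. TRIzol RNA; IL-6, TNF-α and IL-1β transcripts by RT-qPCR, normalized to β-actin and control; 3 independent experiments, mean ± SEM.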
On the technique in general: Real-time PCR tracks product formation cycle by cycle.

Data set [10] has as its system Mus musculus. As to the kind of experiment: Antiinflammatory activity in LPS-induced C57/BL6 mouse acute lung injury model assessed as decrease in TNF-alpha level in serum at 20 mg/kg via oral gavage preincubated for 30 mins followed by LPS stimulation for 6 hrs by ELISA. The note with it: time 6.5 hrs.
The test system of data set [11] is Mus musculus. Nature of the data set: Protection against LPS-induced sepsis in C57/BL6 mouse model assessed as reduction of obvious white pulp in spleen at 20 mg/kg, po preincubated with compound followed by LPS stimulation for 1 hr by H and E staining based analysis. Type of data set: functional, organism-based. A digest of the protocol: (§4)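 Mice given 20 mg/kg orally, then intraperitoneal LPS 20 mg/kg 1 h later; n = 12 per group. Kidney, liver, heart and spleen weighed; spleen sections H&E-stained for histology.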

Data set [12] relates to J774.A1. Nature of the data set: Antiinflammatory activity in LPS-induced mouse J774.A1 cells assessed as inhibition of LPS-induced TNF-alpha release preincubated for 30 mins followed by LPS stimulation for 24 hrs by ELISA method. It is filed as functional, cell-based. A digest of the protocol:
as §1

The subject of data set [13] is Mus musculus. As to the kind of experiment: Protection against LPS-induced sepsis in C57/BL6 mouse model assessed as reduction of lymph node hyperplasia at 20 mg/kg, po preincubated with compound followed by LPS stimulation for 1 hr by H and E staining based analysis. It is filed as functional, organism-based. In short, it runs like this: as §4
Data set [14] relates to Mus musculus. Nature of the data set: Protection against LPS-induced sepsis in C57/BL6 mouse model assessed as reduction in weight loss at 20 mg/kg, po preincubated with compound followed by LPS stimulation for 1 hr and measured every 24 hrs by 6 days. It is filed as functional, organism-based. The note with it: time 6.0 day. A digest of the protocol:
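Sepsis model in C57BL/6 mice, n = 12 per group: oral 20 mg/kg, then intraperitoneal LPS 20 mg/kg 1 h later; saline control. Survival checked every 12 h and body weight every 24 h for 6 days.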

Data set [15] relates to Mus musculus. Nature of the data set: Antiinflammatory activity in LPS-induced C57/BL6 mouse acute lung injury model assessed as decrease in TNF-alpha expression level at 20 mg/kg via oral gavage preincubated for 30 mins followed by LPS stimulation for 6 hrs by RT-qPCR method. The following applies: time 6.5 hrs. It is filed as functional, organism-based. In short, it runs like this: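 Male C57BL/6 mice, six weeks old, n = 8 per group. Dosed 20 mg/kg orally 30 min before intratracheal LPS 5 mg/kg; dexamethasone 20 mg/kg as comparator. Lung tissue collected 6 h after LPS. RNA extracted with TRIzol; IL-6 and TNF-α transcripts by RT-qPCR, normalized to β-actin; n = 5 mice per group, mean ± SEM.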

The subject of data set [16] is J774.A1. As to the kind of experiment: Antiinflammatory activity in LPS-induced mouse J774.A1 cells assessed as inhibition of LPS-induced IL-6 transcription preincubated for 0.5 hrs followed by LPS stimulation for 6 hrs by RT-qPCR method. Type of data set: functional, cell-based. The note with it: dose 5-10 µM, time 6.5 hrs. In short, it runs like this:
as §3

Data set [17] is described as follows: Stability of the compound in pH 7.4 phosphate buffer measured upto 30 mins by UV-Vis analysis. Type of data set: physicochemical. The following applies: pH 7.4, 0.5 h. In short, it runs like this:
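Dissolved in phosphate buffer pH 7.4; UV-visible absorption (OD) recorded over 30 min.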

Data set [18] has as its system Mus musculus. As to the kind of experiment: Protection against LPS-induced C57/BL6 mouse acute lung injury model assessed as reduction in protein concentration in BALF at 20 mg/kg via oral gavage preincubated for 30 mins followed by LPS stimulation for 6 hrs. It is filed as functional, organism-based. The note with it: time 6.5 hrs. In short, it runs like this:
(§5)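 Mice dosed 20 mg/kg by gavage (dexamethasone 20 mg/kg comparator), intratracheal LPS 5 mg/kg 30 min later, killed at 6 h. Right upper lobe fixed in paraformaldehyde, H&E; lung wet/dry ratio; BALF protein, total cells and neutrophils counted; n = 5 mice per group, mean ± SEM.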

Data set [19] deals with J774.A1. Nature of the data set: Inhibition of NF-kappaB pathway in LPS-induced mouse J774.A1 cells assessed as inhibition of IkappaB-alpha degradation preincubated with compound for 2 hrs followed by LPS-stimulation and measured after 30 mins by Western blot analysis. It is filed as cell-based. The following applies: dose 5-10 µM, time 2.5 hrs. In short, it runs like this:
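J774A.1 cells preincubated with 10 or 5 μM or DMSO for 2 h, then LPS 0.5 μg/mL for 30 min. RIPA lysates run on 12.5% SDS-PAGE, transferred to PVDF, blocked with 5% milk; probed for IκB-α and p-p65, with GAPDH and p65 as loading controls; ECL detection; densitometry.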

Data set [20] deals with Mus musculus. As to the kind of experiment: Protection against LPS-induced C57/BL6 mouse acute lung injury model assessed as reduction in number of total cells in BALF at 20 mg/kg via oral gavage preincubated for 30 mins followed by LPS stimulation for 6 hrs. It is filed as functional, organism-based. The following applies: time 6.5 hrs. A digest of the protocol:
as §5

Calls of active or inactive are those of the source.

One compound from ChEMBL document CHEMBL5346889, “Discovery of 4-oxo-N-phenyl-1,4-dihydroquinoline-3-carboxamide derivatives as novel anti-inflammatory agents for the treatment of acute lung injury and sepsis” (Eur J Med Chem, 2023) can be followed below.

One may read the IC50 as the concentration at which inhibition is half-maximal. As a reminder, the Tmax is the time from dosing to the highest level. One may read the AUC(0-t) as exposure summed from dosing to a finite time, without extrapolation to infinity. Low values mean low exposure, high ones high exposure. In general, Cmax refers to the highest concentration seen after dosing. The half-life is the time needed for the level to fall by half in the phase considered. For the compound `COc1cc2nccc(Oc3ccc(NC(=O)c4cn(-c5ccccc5)c5ccccc5c4=O)cc3)c2cc1OC`, the 50% inhibitory concentration (IC50) in the data set on J774.A1 [1] stood at 1330 nM; with THP-1 [6] it was 1330 nM; with J774.A1 [12], 2400 nM. Also, the inhibition entry with J774.A1 [1] (dose 1.25-10 µM, time 24.5 hrs) was “Dose-Dependent Effect”; in the data set with THP-1 [9], “Dose-Dependent Effect”; in the data set on J774.A1 [12] (dose 1.25-10 µM, time 24.5 hrs) it was “Dose-Dependent Effect”; in the data set on J774.A1 [16], “Dose-Dependent Effect”; in the data set with J774.A1 [19], “Dose-Dependent Effect”. Moreover, in data set [2], the Tmax stood at 5 h. This compound showed an exposure AUC(0-t) in [3] of 22900 ng·h/mL. Moreover, in the data set with J774.A1 [4], the result was inactive. In [5], this compound had a Cmax of 1680 ng/mL. In addition, the result in the data set with Mus musculus [7], with Mus musculus [10], in the data set with Mus musculus [11], with Mus musculus [13], with Mus musculus [14] and in the data set with Mus musculus [15] was Active. In addition, the result with Mus musculus [18] and in the data set on Mus musculus [20] was Active. This compound showed a half-life in [8] of 11.8 h. Moreover, the Stability result in data set [17] is given as “Stable”.
